What was measured:
[1] = biological target: Caspase-8 (Homo sapiens, UniProt Q14790); test: Inhibition of caspase 8
Summary of the method: (§1)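 Recombinant human caspase-1, -6 or -8 at 0.5 units per assay, preincubated 10 min at 37 °C with compound in DMSO at single doses from 5 pM to 500 µM. Fluorogenic AMC substrate then added at 10 µM final (caspase-1 Ac-YVAD-AMC, caspase-6 Ac-VEID-AMC, caspase-8 Ac-IETD-AMC) for a further 10 min. Read-out was AMC fluorescence. IC50 taken by nonlinear regression.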

[2] = biological target: T1, Caspase-6 (Homo sapiens, UniProt P55212); test: Inhibition of caspase 6; summary of the method: as §1
T1 sequence (P55212 whole entry): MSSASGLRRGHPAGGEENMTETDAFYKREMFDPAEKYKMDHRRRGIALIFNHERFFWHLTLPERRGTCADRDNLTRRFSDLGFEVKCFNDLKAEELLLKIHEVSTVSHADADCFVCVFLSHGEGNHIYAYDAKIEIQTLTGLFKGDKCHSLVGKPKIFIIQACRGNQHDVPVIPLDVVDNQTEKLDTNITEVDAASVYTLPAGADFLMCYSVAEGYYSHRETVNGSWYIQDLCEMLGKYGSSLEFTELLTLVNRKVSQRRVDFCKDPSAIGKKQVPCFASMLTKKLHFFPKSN

[3] = biological target: T2, Caspase-1 (Homo sapiens, UniProt P29466); test: Inhibition of caspase 1; summary of the method: as §1
T2 sequence (P29466 whole entry): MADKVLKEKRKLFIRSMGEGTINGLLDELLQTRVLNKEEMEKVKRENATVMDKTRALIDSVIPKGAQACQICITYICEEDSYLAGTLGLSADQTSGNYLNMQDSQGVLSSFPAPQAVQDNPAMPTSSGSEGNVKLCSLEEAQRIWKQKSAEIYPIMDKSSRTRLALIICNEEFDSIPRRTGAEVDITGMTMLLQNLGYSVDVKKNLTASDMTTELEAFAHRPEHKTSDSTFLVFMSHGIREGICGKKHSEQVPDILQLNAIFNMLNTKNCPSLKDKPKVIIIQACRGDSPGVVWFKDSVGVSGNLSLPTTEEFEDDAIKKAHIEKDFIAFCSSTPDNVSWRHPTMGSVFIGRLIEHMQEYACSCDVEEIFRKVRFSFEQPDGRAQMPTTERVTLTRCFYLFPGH

Measured: IC50

Sequence of Caspase-8 (Q14790 217-374 limits assumed): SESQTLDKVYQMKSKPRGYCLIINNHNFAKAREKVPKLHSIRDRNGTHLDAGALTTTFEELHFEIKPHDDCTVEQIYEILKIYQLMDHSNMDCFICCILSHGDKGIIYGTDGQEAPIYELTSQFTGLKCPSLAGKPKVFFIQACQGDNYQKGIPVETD
Sequence of Caspase-8 (Q14790 385-479 limits assumed): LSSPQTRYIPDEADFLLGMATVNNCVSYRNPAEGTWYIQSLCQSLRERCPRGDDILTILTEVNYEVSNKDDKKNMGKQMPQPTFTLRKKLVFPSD

CCC[CH2][Sn]([CH2]CCC)([CH2]CCC)[c]1ccc(CN2C(=O)C(=O)c3cc(S(=O)(=O)N4CCC[C@H]4COC)ccc32)cc1 [(S)-5-[1-(2-methoxymethylpyrrolidinyl)sulfonyl]-1-(4-(tributylstannyl)benzyl)isatin]
> 500 µM: [1] | [2] | [3]

CCC[CH2][Sn]([CH2]CCC)([CH2]CCC)[c]1ccc(CN2C(=O)C(=O)c3cc(S(=O)(=O)N4CCC[C@H]4COc4ccccc4)ccc32)cc1 [(S)-5-[1-(2-phenoxymethylpyrrolidinyl)sulfonyl]-1-(4-(tributylstannyl)benzyl)isatin]
> 500 µM: [1] | [2] | [3]
